Assays:
MOLM13 cells [1] = assay: RNA-seq with differential expression, KEGG enrichment and GSEA in MOLM13 cells; assay type: cell-based, human; details: 200 nM, 24 h, fold change ≥2 and adjusted p-value ≤0.05
MOLM13 cells [2] = assay: Cell viability / antiproliferation assay in MOLM13 cells; assay type: cell-based, human; details: 72-h viability, CRBN WT and CRBN-null HEK293T and MOLM13 cells, 10 μM and 1 μM
Method in brief: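 Screening ran as a 72-h viability assay in CRBN wild-type and CRBN-null (knockout) HEK293T and MOLM13 cells. Lenalidomide and CC-885 served as controls. MOLM13 CRBN WT and KO cells were tested in biological triplicates, and the assay was repeated in three separate experiments.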

SMILES	number of differentially expressed genes (DEGs) (MOLM13 cells [1])	activity in CRBN-dependent proliferation screen (MOLM13 cells [2])
CN1CCc2[nH]c(-c3ccnc(NC(=O)[C@@H](CC(F)F)c4ccc(F)cc4)c3)c(Nc3ccccc3)c2C1=O [BAY-204]	5,020 genes	–
Cc1ccc(NC(=O)NCc2ccc3c(c2)CN(C2CCC(=O)NC2=O)C3=O)cc1Cl (stereo not drawn) [CC-885]	–	nonselective profile
Nc1cccc2c1CN(C1CCC(=O)NC1=O)C2=O (stereo not drawn) [lenalidomide]	–	minimal activity
